Measured values published in the EternaBench riboswitch data.

Test system: MS2 coat protein
Experiment: apparent Kd, MS2 coat protein; higher = weaker binding; RNA-MaP array; FMN 200 µM where present
How it was run: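 The apparent Kd is reported as the median of filtered per-cluster binding-curve fits. To get these curves, designs transcribed by stalled E. coli RNA polymerase on Illumina sequencing-chip clusters were titrated with SNAP-549-labelled MS2 coat protein from 0.7 or 1.5 nM, doubling to 3 µM. Titrations were run without and then with constant ligand in 100 mM Tris-HCl pH 7.5, 80 mM KCl, 4 mM MgCl2, BSA, DTT, yeast tRNA and Tween-20, and green signal was normalised to red-channel RNA signal and control-cluster median Fmax.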

[1] = designed as: ON switch for flavin mononucleotide, no ligand
[2] = ligand present: flavin mononucleotide, designed as: ON switch for flavin mononucleotide
[3] = designed as: OFF switch for flavin mononucleotide, no ligand
[4] = ligand present: flavin mononucleotide, designed as: OFF switch for flavin mononucleotide

| Sequence | apparent Kd [1] [µM] | apparent Kd [2] [µM] | apparent Kd [3] [µM] | apparent Kd [4] [µM] |
| --- | --- | --- | --- | --- |
| GCUACGCCUGACAUGAGGAUCACCCAUGUUAGAUUGUUAUGUCAGGAUAUAGUCUAGAAACUAGACUAGAAGGGAUGUGUAGCU | 0.872 | 0.112 | – | – |
| AUACUCUUUGUGAGGAUAUCGUUUUCUUUACGGUUCGAGAAGGCACAUGAGGAUCACCCAUGUUUGACGUGAAU | – | – | 0.0244 | 0.0565 |
| AUUUAGAGAGGAUAUAUAAAGUGAAACAUGAGGAUCACCCAUGUAAUUUUAUGGAUGUAAAUAGAAGGCUCAUUUU | – | – | 0.0382 | 0.0294 |
| GUGGUCAGACAUGAGGAUCACCCAUGUGGAAUAAAUAAGGAGAAGGAUAUUAAAUAUAGGAUAUAUAAGAAGGUCUGGUUGGUG | 0.0868 | 0.0958 | – | – |
| GUGCCUUGGGAGAAGGCCCAAUGUAAAGCAUAGGGAGGAUAUUCAUAUAAUAAAUAAACAUGAGGAUCACCCAUGUGGCACAAA | 0.831 | 0.0485 | – | – |
| GGUCCGAGUGUGAGGAUAUGCUGGUCCUUGGAUCAGCAGAAGGCACAUGAGGAUCACCCAUGUGGAGACGGACC | – | – | 0.206 | 0.538 |
| GUGGUCAGACAUGAGGAUCACCCAUGUGGAAUAAAUAAGGAGAAGGAUAUUGAAUAUAGGAUAUACAAGAAGGUCUGGUUGGUG | 0.0849 | 0.087 | – | – |
| CGAUGAGUAGGAUAUGCGUCGGAUGCAUCUGCAUGUCACUUACAUGAGGAUCACCCAUGUAGAAGGGCUCGUUC | – | – | 0.019 | 0.026 |
| UCGGCGCGAGGAUAUACGUUUGCUUUUUGGGAUCGUUGCGUACAUGAGGAUCACCCAUGUAGAAGGCGCGCCGC | – | – | 0.0176 | 0.0738 |
| CUUGUGUUAGGAUAUGCGCCCUGCAGAAGCAGGGCCAGAGAGCAGAAGGAACAUGAGGAUCACCCAUGUGUGAC | – | – | 0.0655 | 0.0537 |
| AUACGAAAGAUAGGAUAUACUGAGGUUGAAUGGGUAGAAGGAUCGAUAGUGGAGAAGACAUGAGGAUCACCCAUGUUGUGGAUU | 0.681 | 0.217 | – | – |
| GUCAGCUCGUGAGGAUAUACAACACUGCUUCGCCAGUGUAUUAAGAUCACAUGAGGAUCACCCAUGUAGAAGGCACGAGCUGAU | – | – | 0.0144 | 0.216 |
| GCUGCAUAUGAGAAGGCGAUCAUGAAACAUGAUCGAGGAUAUCAUGUAAACAUGAGGAUCACCCAUGUAUGGGUAUUAAGCAGC | 0.282 | 0.0505 | – | – |
| UGAAUCUAGUAAGGAUAUACACGAGAUACAAGUGUAGAAGGUACUUACAUGAGGAUCACCCAUGUAUACAUGGAUAAUAGAUAU | 0.291 | 0.182 | – | – |
| CGUUAUGAUAAAGGAUAUAUAAUAGAUAUACAUGAGGAUCACCCAUGUUACAUGGAUUCAAAUUUAUAGAAGGUUAUCCUAUCG | – | – | 0.036 | 0.0226 |
| AGUACUCAAAGAGUACCCAUACGGACAUGAGGAUCACCCAUGUAGGAUAUGCUACUCAAAGAGUAGUAGAAGGACAUGUUCCUC | – | – | 0.0124 | 0.0436 |
| AAAAGACAUGAGGAUCACCCAUGUUAAAACGUAGGAGGAUAUGUAUGGAAAACAUGCUGUACAGAAGGCCUGUGUC | 0.0173 | 0.0171 | – | – |
| GAAUAUUCGUUGUACAUGAGGAUCACCCAUGUAACUUGACAUGAGGAUAUGGAUUCUAAUUGGAUCCAGAAGGCAUGAAUAUUC | 0.0484 | 0.0218 | – | – |
| UUGGACGUCGUAGGAUAUGUAGGAUAUUCCUACAUGAGGAUCACCCAUGUUGACAUGGAAGAAGGACAGAAGGCCGAUGUCCAU | 0.409 | 0.00487 | – | – |
| UAAUAAAACGAUCGGCGAUCCAUACAUGAGGAUCACCCAUGUAGAAGGGACUCUACAAAGUAGAGUCAGGAUAUACAAGAUCGA | – | – | 0.01 | 0.124 |
